PP5 inh: PP5 (human) phosphatase inhibition | inhibition, % at 6.7 µM | 320,000 tested, 0.18% active | purified PP5c, OMFP substrate fluorescence;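 active = inhibition above the campaign's mean inhibition across all tested compounds plus 3 SD, cut at about 9.5% in these data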
Target sequence (P53041 whole entry, looked up): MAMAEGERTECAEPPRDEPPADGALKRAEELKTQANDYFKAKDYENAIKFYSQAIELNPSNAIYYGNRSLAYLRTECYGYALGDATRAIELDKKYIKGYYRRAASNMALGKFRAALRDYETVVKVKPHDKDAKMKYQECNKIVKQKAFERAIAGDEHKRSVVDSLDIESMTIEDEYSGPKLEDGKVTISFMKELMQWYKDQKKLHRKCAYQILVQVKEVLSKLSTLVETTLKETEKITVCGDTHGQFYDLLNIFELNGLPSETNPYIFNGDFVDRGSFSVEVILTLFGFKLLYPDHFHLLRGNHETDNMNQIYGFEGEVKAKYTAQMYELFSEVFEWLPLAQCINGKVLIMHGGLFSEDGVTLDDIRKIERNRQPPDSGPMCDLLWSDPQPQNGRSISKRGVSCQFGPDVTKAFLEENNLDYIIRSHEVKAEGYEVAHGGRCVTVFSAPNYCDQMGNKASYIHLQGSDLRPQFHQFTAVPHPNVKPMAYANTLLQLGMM
JMJD2C inh: blocks human GASC-1 demethylase activity. Q9H3R0. GST-JMJD2C(1-420) H3K9me3 demethylation, DELFIA europium. inhibition, % at 2.35 µM. 330,000 tested, 0.069% active. AID 2099;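 active = more than half of a compound's replicate wells show inhibition beyond 50%, single wells judged on their own value; inconclusive = some, but no more than half, of replicates pass 50% inhibition; inactive = no replicate passes 50% inhibition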;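 also: signal counts dimethyl H3K9 product captured on neutravidin plate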
PP1 counter: counter-screen for PP5 inhibitors: inhibitors of human PP1-alpha | P62136 | purified PP1alpha, OMFP fluorescence | inhibition, % at 6.7 µM | 320,000 tested, 0.9% active | AID 2235;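 active = inhibition above the mean inhibition of all tested compounds plus 3 SD, computed separately for each screening campaign, cut at about 15% in these data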
T cell HTS: modulates CD8 T cell binding to vesicles; response (vesicle binding), % at 7 µM; 330,000 tested, 0.068% active; AID 2052; 2C CD8+ T cell-vesicle binding, flow cytometry; stronger effect = lower value;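 active = response, share of CD8 T cells binding vesicles, and their 90th percentile fluorescence all below set limits, cut at about 80% in these data, passing the limit was not always enough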;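 also: values below 100% mean blocked vesicle binding to the CD8+ T cells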
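Incubation: binding step 1.5 h, 37 °C, antibody labelling 20 min, ice; system: murine 2C transgenic CD8+ T lymphocytes; technique: cytometric PE anti-B7-1 and Alexa647 anti-CD8 signals after 1% paraformaldehyde fixation; also added: QL9-charged Drosophila Ld/ICAM-1/B7-1 vesicles; control set: naked versus QL9-loaded vesicles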
HTR2A ag: activates the mouse 5-HT2A serotonin receptor; CHO-K1 mHTR2A beta-arrestin complementation, luminescence; percent of 30 µM serotonin response; AID 624169; 360,000 tested, 0.66% active; activation, % at 7.6 µM;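 active = activation above a run cutoff, the mean activation of all tested compounds plus 3 SD, cut at about 14% in these data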
PP5 conf: PP5 (human) inhibition, confirmation. shares compounds with PP5 inh. Purified PP5, fluorogenic phosphatase substrate, fluorescence. inhibition, % at 6.7 µM. 460 tested, 22% active. AID 2331; in the data active = inhibition above about 9.5%
PP1 counter 3x: inhibits human PP1 phosphatase in PP5 counter-screen; PP1 enzyme, fluorescent phosphatase substrate; shares compounds with PP5 inh; 460 tested, 4% active; inhibition, % at 6.7 µM; AID 2355; in the data active = inhibition above about 16%
Large screens that a line does not name were inactive (follow-up assays come after a bar, where shown). Shown are actives, neighbours in structure and some others; about 1.7% of the full set was active somewhere.

NC(=O)c1ccsc1NC(=O)COC(=O)c1ccc(Cl)nc1	none
Cn1ccnc1C(O)(c1ccccc1)c1nccn1C	none
CC(=O)C1=C(O)C(=O)N(c2ccc(O)cc2)C1c1ccc(Cl)cc1 (configuration not stated)	none
Cc1c(NC(=S)N/N=C/c2cc([N+](=O)[O-])ccc2O)c(=O)n(-c2ccccc2)n1C	PP5 inh 12.4 | PP5 conf inactive | PP1 counter 3x inactive
Cc1ccc(-c2cc(C(=O)NCCc3ccccn3)c3ccccc3n2)c(C)c1	none
COc1ccccc1/C=N\Nc1cn[nH]c(=O)c1Cl	none
CC(Sc1ccc(S(=O)(=O)N2CCCCC2)cn1)C(N)=O (configuration not stated)	none (no result: PP5 inh, JMJD2C inh, PP1 counter, T cell HTS)
CCOC(=O)/C(C#N)=C1/C=C(C)NC(c2ccccc2O)=N1	PP5 inh 12 | PP5 conf inactive | PP1 counter 3x inactive
O=S(=O)(NCCc1ccc(F)cc1)c1cc(C(F)(F)F)ccc1Br	none (no result: PP5 inh, JMJD2C inh, PP1 counter, T cell HTS)
CC(=O)c1ccc(NC(=O)c2ccc(NC(=O)c3ccco3)cc2)cc1	none
CO/N=C(\C(=O)N[C@@H]1C(=O)N2C(C(=O)O)=C(COC(N)=O)CS[C@H]12)c1ccco1	HTR2A ag 15
CN(C)c1ccc(CCc2ccc(N)cc2)cc1	none
O=C(O)C(c1ccccc1)N1C(=O)/C(=C/c2cccs2)SC1=S (configuration not stated)	none
C=C(C)C1CC=C(C)/C(=N/NC(=O)CNc2ccc(OCC)cc2)C1 (configuration not stated)	PP5 inh 9.6 | PP5 conf inactive | PP1 counter 3x inactive
CC(C)(C)c1cc(CCC(=O)NCC2CCCO2)cc(C(C)(C)C)c1O (configuration not stated)	none
Cc1ccccc1CSc1nnc(-c2ccccn2)n1C	PP5 inh 23 | PP5 conf inactive | PP1 counter 3x inactive
COc1ccc2occ(C(=O)c3coc4ccc(O)c(CN(C)C)c34)c2c1	PP5 inh 11 | PP5 conf inactive | PP1 counter 3x inactive
COCOc1ccc(C=O)c(OCOC)c1	none
COc1ccc(Br)cc1/C=N/NC(=O)c1nc(-c2ccccc2)n2c1CCCCC2	none
CC(=O)Nc1ccc(NC(=O)CC2Nc3cccc4cccc(c34)NC2=O)cc1 (configuration not stated)	none
CCOc1cc(-c2cc(-c3ccc(C)cc3)nc(N)c2C#N)ccc1O	PP5 inh 9.7 | PP5 conf inactive | PP1 counter 3x inactive
C=CCOc1ccc(/C=C2\SC(=Nc3cccnc3)NC2=O)cc1	PP1 counter 16
COc1cccc(C(C[N+](=O)[O-])c2c(C)[nH]n(-c3ccccc3)c2=O)c1 (configuration not stated)	PP5 inh 12, JMJD2C inh 69 | PP5 conf inactive | PP1 counter 3x inactive
COc1cc(CNc2ncnc3c2ncn3[C@H]2CN(Cc3cc(OC)c(OC)c(OC)c3)C[C@@H](CO)O2)cc(OC)c1OC	none (no result: PP5 inh, JMJD2C inh, PP1 counter, T cell HTS)
C#CCOCCOCCOCCNc1nc(N2CCOCC2)nc(N2CCN(C(=O)[C@H]([C@@H](C)CC)n3cc(CCCN=C(N)N)nn3)CC2)n1	none
O=C1C(O)=C(O)C(=O)c2ccccc21	PP5 inh 13.2 (no result: JMJD2C inh) | PP5 conf 14.2 | PP1 counter 3x 28.0
Nc1nc(Nc2cccc(F)c2)nc(NCc2ccco2)c1[N+](=O)[O-]	PP5 inh 11 | PP5 conf inactive | PP1 counter 3x inactive
CCOC(=O)/C=C/C(=O)Nc1ccc(S(=O)(=O)Nc2c(C)cc(C)cc2C)cc1	PP5 inh 9.6 | PP5 conf inactive | PP1 counter 3x inactive
CCCN(CCC)C(=O)CC(c1ccccc1)c1ccc(C)cc1O (configuration not stated)	none
N#CC1=C(N)NC(SCc2ccccc2)=C(C#N)C12CCCCC2	PP5 inh 12 | PP5 conf inactive | PP1 counter 3x inactive
O=C(NCCc1ccccn1)c1cc(-c2cccc3ccccc23)nc2ccccc12	PP5 inh 21.0 | PP5 conf inactive | PP1 counter 3x inactive

Source: PubChem
